9 compounds from ChEMBL document CHEMBL1138829, “Conformationally constrained analogues of diacylglycerol. 21. A solid-phase method of synthesis of diacylglycerol lactones as a prelude to a combinatorial approach for the synthesis of protein kinase C isozyme-specific ligands” (J Med Chem, 2004) can be followed below.

Data set [1] is described as follows: Partition coefficient (logP). In kind it is physicochemical. The conditions noted are these: octanol/water.
Data set [2] concerns the target T1, Protein kinase C alpha type (Homo sapiens, UniProt P17252). In words: (§1) Displacement of [20-3H]phorbol-12,13-dibutyrate (PDBu) from a recombinant protein kinase C alpha with phosphatidylserine. An outline of the steps: (§2)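 Competition binding against [20-3H]PDBu using intact recombinant single isozyme PKC-alpha in presence of phosphatidylserine; tested as crude resin-cleaved and purified samples. ID50 obtained by least-squares fit of theoretical sigmoidal competition curve; Ki calculated from ID50 via standard relationship.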

Data set [3] has as its target T1, Protein kinase C alpha type. Described as §1. Put shortly:
as §2
This is another data set of the same source.

Data set [4] has the same target. Described as §1. An outline of the steps: as §2
The source holds these as a separate data set.

As a reminder, the logP is the decadic logarithm of the partition coefficient of the neutral form, usually between octanol and water. A lower logP goes with a more hydrophilic compound. In general, Ki refers to a measure of affinity in units of concentration, obtained from inhibition or displacement.

For `CCCCCCCC/C=C1/CC(CO)(COC(=O)c2ccc(-c3ccccc3)cc2)OC1=O` (configuration not stated), the logP in data set [1] is 6.12. The inhibition constant Ki was determined as 28 nM in data set [2] and 41.8 nM in data set [3].
In the same order, the values of `CCCCCCCC/C=C1/CC(CO)(COC(=O)Cc2ccccc2)OC1=O` (configuration not stated) are 4.61, 43.3 nM and 145 nM.
In the case of `CCCCCCCCC/C=C1/CC(CO)(COC(=O)c2ccccc2)OC1=O` (configuration not stated), in data set [1], the log partition coefficient (logP) turned out to be 4.85. Moreover, the Ki stood at 20.3 nM in data set [2] and 37 nM in data set [4].
In the case of `O=C1OC(CO)(COC(=O)c2ccccc2)C/C1=C/c1ccc(-c2ccccc2)cc1` (configuration not stated), in data set [1], the logP was determined as 3.9. Besides, the Ki in data set [2] was 14.1 nM; in data set [3], 41 nM.
Consider `O=C1OC(CO)(COC(=O)c2ccc(-c3ccccc3)cc2)C/C1=C/c1ccc(-c2ccccc2)cc1` (configuration not stated), for which, in data set [1], the lipophilicity (logP) came out at 5.66. Besides, the inhibition constant (Ki) was determined as 22.7 nM in data set [2] and 83.9 nM in data set [3].
In turn, `CCCCCCCCC/C=C1/CC(CO)(COC(=O)c2ccc(-c3ccccc3)cc2)OC1=O` (configuration not stated) displayed a logP in data set [1] of 6.61. Further, the Ki was found to be 19.1 nM in data set [2] and 52.4 nM in data set [4].
In the same order, the values of `CCCCCCCCC/C=C1/CC(CO)(COC(=O)Cc2ccccc2)OC1=O` (configuration not stated) are 5.1, 43.8 nM and 92.5 nM.
`CCCCCCCC/C=C1/CC(CO)(COC(=O)c2ccccc2)OC1=O` (configuration not stated) showed a lipophilicity (logP) in data set [1] of 4.36. The Ki in data set [2] was determined as 25.7 nM; in data set [3] it was 45.6 nM.
In the same order, the values of `O=C(Cc1ccccc1)OCC1(CO)C/C(=C/c2ccc(-c3ccccc3)cc2)C(=O)O1` (configuration not stated) are 4.15, 48 nM and 152 nM.
